Data on three compounds can be found in PMC6718336 (Proteins, 2019).

“And” between values parts separate entries of the source, which are not always exact repeats. Equal values may be shown once.

In test [1] the target is Hsp90α (1-236) NTD (Homo sapiens, UniProt P07900). In words: ITC binding to Hsp90α NTD. The following applies: ITC, 298 K; for N: stoichiometry, one-site model. Put shortly: (§1)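 Human Hsp90α residues 1-236, N-terminal His-tagged, expressed in E. coli Rosetta (DE3), purified by Ni-NTA and size exclusion. ITC in matched 40 mM HEPES-KOH pH 7.4, 100 mM NaCl, 1% DMSO. Protein (503 or 336 μM) titrated into test compound (50.7 or 30.1 μM); nucleotides titrated into protein. One-site fit, mean of two titrations ± SEM.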

Test [2] deals with Hsp90α (1-236) NTD. Kind of test: ITC binding to Hsp90α NTD. The arrangement: species or system Human. The following applies: preference for Hsp90α over Hsp90β from ITC KD. Put shortly: as §1
The target of test [3] is Hsp90β NTD (Homo sapiens, UniProt P08238). In words: ITC binding to Hsp90β NTD. The following applies: 298 K; for N: stoichiometry, one-site model. Put shortly: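 Human Hsp90β NTD, N-terminal His-tagged, expressed in E. coli Rosetta (DE3), purified by Ni-NTA then size exclusion. ITC in matched 40 mM HEPES-KOH pH 7.4, 100 mM NaCl, 1% DMSO. 891 or 885 μM protein was injected into 93.3 or 97.8 μM test compound in the cell. For ATP/ADP, protein was in the cell and nucleotide in the syringe. One-site fit; mean of two titrations ± SEM.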

Test [4] addresses Hsp90α S52A (1-236) (Homo sapiens, UniProt P07900, S52A). In words: ITC binding to Hsp90α S52A mutant NTD. The conditions noted are these: for C-values / Kd / TΔS / ΔG / ΔH / N: ITC, 298 K; for N: stoichiometry, one-site model; for fold change in affinity, Hsp90α S52A vs wild type Hsp90α: ratio of ITC KD. Put shortly: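 Human Hsp90α NTD (1-236) S52A, N-terminal His-tagged, expressed in E. coli Rosetta (DE3), purified by Ni-NTA then size exclusion. ITC in matched 40 mM HEPES-KOH pH 7.4, 100 mM NaCl, 1% DMSO. 255 or 393 μM protein was injected into 33.0 or 41.8 μM test compound. Wild type was run alike: 503 or 336 μM into 50.7 or 30.1 μM. One-site fit; mean of two titrations ± SEM.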

Test [5] has as its system Hsp90β. The following applies: competition binding assays; cited from earlier work.

Sequence of Hsp90β NTD (P08238 1-221 limits assumed): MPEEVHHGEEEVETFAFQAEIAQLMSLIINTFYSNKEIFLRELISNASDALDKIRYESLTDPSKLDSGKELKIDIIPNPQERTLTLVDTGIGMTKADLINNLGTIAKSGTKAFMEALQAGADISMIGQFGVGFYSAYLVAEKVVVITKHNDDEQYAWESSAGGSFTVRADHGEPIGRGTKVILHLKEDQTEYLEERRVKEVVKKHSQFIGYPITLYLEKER

As to `Nc1ncnc2c1ncn2[C@@H]1O[C@H](COP(=O)(O)OP(=O)(O)OP(=O)(O)O)[C@@H](O)[C@H]1O` [ATP], in test [1], the C-values is 1.13 – 1.44, binding was put at a Kd of 209 ± 21.9 µM, the TΔS was -12.0 ± 1.84 kcal/mol and the ΔG is -5.05 ± 0.07 kcal/mol. In test [1], this compound came in with a ΔH of -17.1 ± 1.77 kcal/mol and an N of 0.691 ± 0.066. Besides, in test [2], the “α/β selectivity, KD (ITC)” value came to 1.3 ± 0.2 fold. In test [3], the C-values is given as 1.00 – 1.19, binding was put at a Kd of 281 ± 39.6 µM, the TΔS was -12.3 ± 2.55 kcal/mol and the ΔG was -4.90 ± 0.14 kcal/mol. In test [3], the ΔH was -17.2 ± 2.40 kcal/mol and the N worked out at 0.707 ± 0.112. For the same compound, in test [4], the C-values is reported as 1.26 – 1.29, the Kd is 239 ± 0.71 µM, the TΔS is -12.7 ± 0.85 kcal/mol and the ΔG was -4.95 ± 0.07 kcal/mol. Besides, in test [4], the ΔH is -17.7 ± 0.78 kcal/mol; the N came to 0.592 ± 0.026; the “fold change in affinity, Hsp90α S52A vs wild type Hsp90α” value is given as 1.14 ± 0.12 fold.

Take `CC(C)c1cc(C(=O)N2Cc3ccccc3C2)c(O)c2cnoc12` [KUNB31]: the “preference for Hsp90β over Hsp90α” value in test [5] is recorded as 50 fold.

For the compound `Nc1ncnc2c1ncn2[C@@H]1O[C@H](COP(=O)(O)OP(=O)(O)O)[C@@H](O)[C@H]1O` [ADP], in test [1], the C-values is recorded as 8.40 – 11.1; the Kd is 8.6 µM and 8.59 µM; the TΔS was -13.0 ± 0.28 kcal/mol; the ΔG was -6.90 ± 0.00 kcal/mol. In addition, in test [1], the ΔH is -19.9 ± 0.28 kcal/mol and the N is 0.752 ± 0.014. Moreover, the “α/β selectivity, KD (ITC)” value in test [2] came out at 1.4 ± 0.2 fold. Further, in test [3], the C-values is listed as 6.74 – 14.1, the Kd was 12.4 ± 1.77 µM, the TΔS was -12.9 ± 0.99 kcal/mol and the ΔG was -6.75 ± 0.07 kcal/mol. In test [3], this compound returned a ΔH of -19.7 ± 0.92 kcal/mol and an N of 0.813 ± 0.042. Further, in test [4], the C-values is given as 16.7 – 18.2, the Kd is 9.06 ± 0.93 µM, the TΔS is -13.0 ± 0.21 kcal/mol and the ΔG is -6.85 ± 0.07 kcal/mol. For the same compound, in test [4], the ΔH is -19.8 ± 0.14 kcal/mol; the N was determined as 0.756 ± 0.100; the “fold change in affinity, Hsp90α S52A vs wild type Hsp90α” value is listed as 1.05 ± 0.11 fold.
